Experimental data: ChEMBL document CHEMBL1150774, “1-[(Imidazolidin-2-yl)imino]indazole. Highly alpha 2/I1 selective agonist: synthesis, X-ray structure, and biological activity” (J Med Chem, 2008)
Active and inactive are the calls of the source. The rule behind the calls is not given here.

Legend:
[1] = Displacement of [3H][…] from alpha2 adrenoceptor in Sprague-Dawley rat brain
How it was run: (§1)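 Crude P2 membranes from male rat brain (250-280 g), washed and stored at -70 °C. 0.2-0.3 mg protein incubated with 11 concentrations (0.01 nM to 100 µM) plus 1 nM [3H]2BFI (I2) or 1 nM [3H]RX821002 (α2). Nonspecific binding: 10 µM BU224 (I2) or 10 µM rauwolscine (α2). Run in triplicate, 45 min at room temperature. Ki by Cheng-Prusoff, 3-4 experiments.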

Nischarin = Nischarin (Rattus norvegicus, UniProt Q4G017); assay: Displacement of [3H]clonidine from imidazoline 1 receptor in Sprague-Dawley rat kidney
How it was run: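 Crude P2 membranes from male rat kidney (250-280 g), 0.2-0.5 mg protein. Labelled with 3 nM [3H]clonidine; 10 µM rauwolscine present to block α2 sites; specific binding defined by 10 µM rilmenidine. 11 test concentrations. 50 mM Tris-HCl pH 7.4, 45 min at room temperature. Filtration, scintillation counting; IC50 is displacement of 50% of specific binding.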

[2] = Displacement of [3H]2BFI from imidazoline 2 receptor in Sprague-Dawley rat brain; how it was run: as §1
Rattus norvegicus [3] = species: Rattus norvegicus; assay: Selectivity for Sprague-Dawley rat alpha 2 adrenoceptor over Sprague-Dawley rat imidazoline 1 receptor
Rattus norvegicus [4] = assay: Hypotensive activity in Wistar rat assessed as decrease in mean arterial blood pressure at 0.1 mg/kg, iv after 10 mins; format: functional
How it was run: (§2)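 Male rats (200-250 g) anaesthetised with thiopental 70 mg/kg ip, then maintained at 30 (µg/kg)/min. Saline-thiopental infusion at 1.2 mL/h; 40 min recovery, then 40 min saline. Compound given as iv bolus at 0.1 mg/kg. MAP and HR recorded directly at 100 Hz. ΔMAP and ΔHR taken relative to time 0; 4-7 experiments; repeated-measures ANOVA.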

Rattus norvegicus [5] = assay: Hypotensive activity in Wistar rat assessed as decrease in heart rate at 0.1 mg/kg, iv after 10 mins; format: functional; how it was run: as §2
Rattus norvegicus [6] = assay: Hypotensive activity in Wistar rat assessed as decrease in mean arterial blood pressure at 0.1 mg/kg, iv after 30 mins; format: functional; how it was run: as §2
Rattus norvegicus [7] = assay: Hypotensive activity in Wistar rat assessed as decrease in heart rate at 0.1 mg/kg, iv after 30 mins; format: functional; how it was run: as §2
Rattus norvegicus [8] = assay: Hypotensive activity in Wistar rat assessed as decrease in mean arterial blood pressure at 0.1 mg/kg, iv after 60 mins; format: functional; how it was run: as §2
Rattus norvegicus [9] = assay: Hypotensive activity in Wistar rat assessed as decrease in heart rate at 0.1 mg/kg, iv after 60 mins; format: functional; how it was run: as §2
Rattus norvegicus [10] = assay: Hypotensive activity in Wistar rat assessed as decrease in mean arterial blood pressure at 0.1 mg/kg, iv after 90 mins; format: functional; how it was run: as §2
Rattus norvegicus [11] = assay: Hypotensive activity in Wistar rat assessed as decrease in heart rate at 0.1 mg/kg, iv after 90 mins; format: functional; how it was run: as §2
Rattus norvegicus [12] = assay: Reversal of hypotensive activity in Wistar rat at 10 mg/kg, iv in presence of RX821002; format: functional, organism-based; design: dose 10 mg/kg
Rattus norvegicus [13] = species: Rattus norvegicus; assay: Hypotensive activity in Wistar rat assessed as mean arterial blood pressure; format: functional

Chain of Nischarin (Q4G017 whole entry): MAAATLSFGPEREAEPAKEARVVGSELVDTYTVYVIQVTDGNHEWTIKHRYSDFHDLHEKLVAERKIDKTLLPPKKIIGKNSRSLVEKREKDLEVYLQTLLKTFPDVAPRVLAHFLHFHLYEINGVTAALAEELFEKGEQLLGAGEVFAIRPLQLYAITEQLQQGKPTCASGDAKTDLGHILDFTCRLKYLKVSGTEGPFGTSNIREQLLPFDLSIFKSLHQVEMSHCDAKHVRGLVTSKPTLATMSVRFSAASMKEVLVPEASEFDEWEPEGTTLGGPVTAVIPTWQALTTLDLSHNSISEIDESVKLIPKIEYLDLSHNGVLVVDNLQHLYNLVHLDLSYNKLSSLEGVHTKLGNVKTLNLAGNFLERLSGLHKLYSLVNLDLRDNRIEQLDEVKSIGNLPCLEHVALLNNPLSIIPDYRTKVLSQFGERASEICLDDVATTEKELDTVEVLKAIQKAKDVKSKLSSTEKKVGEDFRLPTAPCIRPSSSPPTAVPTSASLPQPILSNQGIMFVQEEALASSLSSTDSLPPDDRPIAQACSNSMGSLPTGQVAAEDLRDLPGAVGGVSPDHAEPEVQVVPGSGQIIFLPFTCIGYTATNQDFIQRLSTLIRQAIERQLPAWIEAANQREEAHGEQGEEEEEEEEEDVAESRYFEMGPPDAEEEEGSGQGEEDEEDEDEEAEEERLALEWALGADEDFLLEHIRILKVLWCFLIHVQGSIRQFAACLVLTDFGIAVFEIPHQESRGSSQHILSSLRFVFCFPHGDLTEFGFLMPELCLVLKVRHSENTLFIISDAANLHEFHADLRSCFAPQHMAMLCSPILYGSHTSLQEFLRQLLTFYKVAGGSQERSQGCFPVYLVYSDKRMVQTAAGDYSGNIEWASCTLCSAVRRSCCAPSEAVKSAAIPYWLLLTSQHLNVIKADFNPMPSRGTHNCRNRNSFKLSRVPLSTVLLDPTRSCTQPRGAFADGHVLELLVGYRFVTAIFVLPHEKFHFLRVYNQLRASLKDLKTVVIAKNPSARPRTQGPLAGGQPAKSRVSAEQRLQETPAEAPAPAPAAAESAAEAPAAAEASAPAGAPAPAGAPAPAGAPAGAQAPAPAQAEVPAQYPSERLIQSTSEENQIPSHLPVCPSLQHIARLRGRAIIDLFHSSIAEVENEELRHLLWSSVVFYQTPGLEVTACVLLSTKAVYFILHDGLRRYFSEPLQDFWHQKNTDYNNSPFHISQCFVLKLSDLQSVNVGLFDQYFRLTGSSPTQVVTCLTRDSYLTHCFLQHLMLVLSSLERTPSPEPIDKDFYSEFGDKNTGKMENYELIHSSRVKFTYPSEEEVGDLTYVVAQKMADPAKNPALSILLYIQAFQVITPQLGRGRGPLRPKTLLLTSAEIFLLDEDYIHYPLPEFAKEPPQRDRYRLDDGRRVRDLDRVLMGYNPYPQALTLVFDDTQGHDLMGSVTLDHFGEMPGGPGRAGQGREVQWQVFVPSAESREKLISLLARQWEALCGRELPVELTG

Structure (SMILES) | Ki [1] | IC50 (Nischarin) | Ki [2] | Selectivity ratio (Rattus norvegicus [3]) | Activity (Rattus norvegicus [4]) | Activity (Rattus norvegicus [5]) | Activity (Rattus norvegicus [6]) | Activity (Rattus norvegicus [7]) | Activity (Rattus norvegicus [8]) | Activity (Rattus norvegicus [9]) | Activity (Rattus norvegicus [10]) | Activity (Rattus norvegicus [11]) | Activity (Rattus norvegicus [12]) | ED50 (Rattus norvegicus [13])
c1ccc2c(c1)ncn2N=C1NCCN1 | 6.02 µM | > 100 µM | > 10 µM | > 16.6 |  |  |  |  |  |  |  |  |  | 
Cc1ccc2nn(N=C3NCCN3)cc2c1 | 45.6 µM | 13.4 µM | 11.4 µM | 0.29 |  |  |  |  |  |  |  |  |  | 
COc1cccc2c1cnn2N=C1NCCN1.Cl | 69.6 µM | 13.5 µM | 5.98 µM | 0.19 | -3.7 mmHg | -18.6 bpm | -7.6 mmHg | -9.7 bpm | -11 mmHg | -12.5 bpm | -12.9 mmHg | -11.6 bpm |  | 
Cc1nn(N=C2NCCN2)c2ccccc12 | 71.1 µM |  |  |  |  |  |  |  |  |  |  |  |  | 
Cc1cc2ncn(N=C3NCCN3)c2cc1C | 10.1 µM |  | > 10 µM |  |  |  |  |  |  |  |  |  |  | 
Cl.Clc1cccc2c1cnn2N=C1NCCN1 | 0.0616 µM | 31.5 µM | 11.1 µM | 511 | -10.9 mmHg | -60.8 bpm | -14 mmHg | -32.2 bpm | -12.3 mmHg | -24.3 bpm | -10.9 mmHg | -19 bpm |  | 
Cl.c1ccc(-c2nn(N=C3NCCN3)c3ccccc23)cc1 | 25.8 µM | 76.5 µM | 0.684 µM | 2.96 | -4.1 mmHg | -17.7 bpm | -7.6 mmHg | -10.1 bpm | -10 mmHg | -11.1 bpm | -11.4 mmHg | -12.7 bpm |  | 
Clc1cccc2nn(N=C3NCCN3)cc12 | 3.14 µM | 47.8 µM | 13.1 µM | 15.3 |  |  |  |  |  |  |  |  |  | 
Cc1cccc2cnn(N=C3NCCN3)c12.Cl | 0.0535 µM | 0.387 µM | 2.52 µM | 7.23 | -14.8 mmHg | -110 bpm | -40.6 mmHg | -115 bpm | -43.5 mmHg | -122.9 bpm | -43.2 mmHg | -119.9 bpm | Active | 0.6 µg/kg
Cc1cccc2c1cnn2N=C1NCCN1.Cl | 0.0371 µM | 38.5 µM | 10.4 µM | 1040 | -17.7 mmHg | -104.2 bpm | -29 mmHg | -88.3 bpm | -14.1 mmHg | -22.7 bpm | -10.1 mmHg | -2.1 bpm |  | 
c1ccc2nn(N=C3NCCN3)cc2c1 | 78.3 µM |  | 77.8 µM |  |  |  |  |  |  |  |  |  |  | 
c1ccc2c(c1)nnn2N=C1NCCN1 | > 10 µM | 84.6 µM | > 10 µM | < 8.46 |  |  |  |  |  |  |  |  |  | 
COc1ccc2cnn(N=C3NCCN3)c2c1.Cl | 0.0962 µM |  | 33.6 µM |  | -16.5 mmHg | -33 bpm | -17.1 mmHg | -23.6 bpm | -11.6 mmHg | -4.1 bpm | -5.3 mmHg | 14.3 bpm |  | 
Cl.c1ccc2c(c1)cnn2N=C1NCCN1 [MARSANIDINE HYDROCHLORIDE] | 0.0141 µM | 54.5 µM | 16.9 µM | 3880 | -6.9 mmHg | -48.5 bpm | -30.9 mmHg | -49 bpm | -29 mmHg | -31.4 bpm | -22.1 mmHg | -9.7 bpm |  | 
Cc1ccc2cnn(N=C3NCCN3)c2c1.Cl | 0.0491 µM |  | 19.2 µM |  | -13.2 mmHg | -71.8 bpm | -23.4 mmHg | -43.5 bpm | -20.8 mmHg | -26.4 bpm | -11 mmHg | -22.2 bpm |  | 
Cc1ccc2cn(N=C3NCCN3)nc2c1 | 50.7 µM | 19.7 µM | 42.9 µM | 0.39 |  |  |  |  |  |  |  |  |  | 
Clc1ccc2nn(N=C3NCCN3)cc2c1 | 74.1 µM | 24.7 µM | 33.2 µM | 0.33 |  |  |  |  |  |  |  |  |  | 
Cc1cccc2nn(N=C3NCCN3)cc12 | 11.8 µM |  | 35.1 µM |  |  |  |  |  |  |  |  |  |  | 
Cl.Clc1ccc2c(cnn2N=C2NCCN2)c1 | 0.114 µM | 17 µM | 20.6 µM | 149 | -0.2 mmHg | 0.6 bpm | -1.4 mmHg | 7.2 bpm | -2.8 mmHg | 12.8 bpm | -1.1 mmHg | 28.6 bpm |  | 
Cc1ccc2c(cnn2N=C2NCCN2)c1.Cl | 0.0442 µM | 20.3 µM | 7.16 µM | 460 | -4.1 mmHg | -104.2 bpm | -3.6 mmHg | -3.2 bpm | -4.6 mmHg | -1 bpm | -4.9 mmHg | -3 bpm |  | 
